Results published in ChEMBL document CHEMBL1139865 (J Med Chem, 2007).
Calls of active or inactive are those of the source. The calls are words filed in the database; no cut-off is given here.

Key:
Rattus norvegicus [1] = organism: Rattus norvegicus; assay: Improvement in glucose tolerance in Wistar fatty rat; type: functional, organism-based
Outline: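 Glucose tolerance test in female Wistar fatty rats given the benzoate salt, with doses normalized to free base. Read-outs after an oral glucose load were plasma glucose, the baseline (0 min)-adjusted glucose AUC0–60min, and plasma immunoreactive insulin, including the level at 10 min. Data are mean and SD (n = 6), compared with control by one-tailed Williams'/Shirley-Williams' tests.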

Rattus norvegicus [2] = organism: Rattus norvegicus; assay: Increase in plasma insulin level in Wistar fatty rat; type: functional, organism-based
Outline: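 Female Wistar fatty rats given a benzoate salt, with doses expressed as free base, then an oral glucose load. Plasma immunoreactive insulin read 10 min after the glucose load. Mean and SD, n = 6. Compared with control by one-tailed Williams' or Shirley-Williams' test, p ≤ 0.025.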

in vitro [3] = settings: human
in vitro [4] = settings: rat
[5] = Half life in rat at 1 mg/kg, iv; type: ADME, organism-based; parameters: dose 1 mg/kg, route intravenous; settings: in vivo
Outline: (§1)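 Rat PK study using the TFA salt. A single iv dose (1 mg/kg) and a separate oral dose (10 mg/kg) were given. Half-life was derived for each route, and CL and Vdss for the iv route. F (%) was calculated from the oral and iv exposure.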

[6] = Half life in rat at 10 mg/kg, po; type: ADME, organism-based; parameters: dose 10 mg/kg, route oral; settings: in vivo; outline: as §1
[7] = AUC in rat at 10 mg/kg, po; type: ADME, organism-based; parameters: dose 10 mg/kg, route oral; settings: plasma
Outline: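 Rat pharmacokinetics with the test article given as the TFA salt: 1 mg/kg iv and 10 mg/kg oral. Oral AUC comes from plasma concentrations after oral dosing. Half-lives, clearance, Vdss and oral bioavailability are derived from the same iv/oral pair.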

[8] = Clearance in rat at 1 mg/kg, iv and 10 mg/kg, po; type: ADME, organism-based; settings: in vivo; outline: as §1
[9] = Volume of distribution at steady state in rat at 1 mg/kg, iv and 10 mg/kg, po; type: ADME, organism-based; settings: in vivo, read-out: Vdss; outline: as §1
Mus musculus = organism: Mus musculus; assay: Reduction in glucose excursion in mouse after oral glucose tolerance test; type: functional, organism-based
[10] = Half life in dog at 1 mg/kg, iv; type: ADME, organism-based, Canis lupus familiaris; parameters: dose 1 mg/kg, route intravenous; settings: in vivo
Outline: (§2)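 Dog PK study using the HCl salt, dosed at 1 mg/kg iv or 3 mg/kg orally. Plasma drug levels were followed, and plasma DPP-4 activity was tracked alongside them.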

[11] = Half life in dog at 3 mg/kg, po; type: ADME, organism-based, Canis lupus familiaris; parameters: dose 3 mg/kg, route oral; settings: in vivo; outline: as §2
[12] = AUC in dog at 3 mg/kg, po; type: ADME, organism-based, Canis lupus familiaris; parameters: dose 3 mg/kg, route oral; settings: plasma; outline: as §2
[13] = Clearance in dog at 1 mg/kg, iv and 3 mg/kg, po; type: ADME, organism-based, Canis lupus familiaris; settings: in vivo; outline: as §2
[14] = Volume of distribution at steady state in dog at 1 mg/kg, iv and 3 mg/kg, po; type: ADME, organism-based, Canis lupus familiaris; settings: in vivo, read-out: Vdss; outline: as §2
[15] = Bioavailability in dog at 1 mg/kg, iv and 3 mg/kg, po; type: ADME, organism-based, Canis lupus familiaris; settings: in vivo; outline: as §2
[16] = Half life in monkey at 1.1 mg/kg, iv; type: ADME, organism-based, Macaca mulatta; parameters: dose 1.1 mg/kg, route intravenous; settings: rhesus monkey, in vivo
Outline: (§3)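 Monkey PK study using the benzoate salt, dosed at 1.1 mg/kg iv or 10 mg/kg orally. Plasma drug concentrations and plasma DPP-4 inhibition were measured. Parameters derived were iv and oral half-lives, oral AUC, CL, Vdss and F (%).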

[17] = Half life in monkey at 10 mg/kg, po; type: ADME, organism-based, Macaca mulatta; parameters: dose 10 mg/kg, route oral; settings: rhesus monkey, in vivo; outline: as §3
[18] = AUC in monkey at 10 mg/kg, po; type: ADME, organism-based, Macaca mulatta; parameters: dose 10 mg/kg, route oral; settings: rhesus monkey, plasma; outline: as §3
[19] = Clearance in monkey at 1.1 mg/kg, iv and 10 mg/kg, po; type: ADME, organism-based, Macaca mulatta; settings: rhesus monkey, in vivo; outline: as §3
[20] = Volume of distribution at steady state in monkey at 1.1 mg/kg, iv and 10 mg/kg, po; type: ADME, organism-based, Macaca mulatta; settings: rhesus monkey, in vivo, read-out: Vdss; outline: as §3
[21] = Bioavailability in monkey at 1.1 mg/kg, iv and 10 mg/kg, po; type: ADME, organism-based, Macaca mulatta; settings: rhesus monkey, in vivo; outline: as §3

For `Cn1c(=O)cc(N2CCC[C@@H](N)C2)n(Cc2ccccc2C#N)c1=O`, the Activity (Rattus norvegicus [1]) was “Dose-dependent effect” and the Activity (Rattus norvegicus [2]) was “Active”.

For `N#Cc1ccccc1Cn1c(N2CCC[C@@H](N)C2)nc2cccc(F)c2c1=O`, the half-life at 1 µM (in vitro [3]; microsomes) was 2.08 h and the half-life at 1 µM (in vitro [4]; microsomes) was 0.03 h.

For `N#Cc1ccccc1Cn1c(N2CCC[C@@H](N)C2)nc2cc(N3CCOCC3)c(F)cc2c1=O`, the half-life at 1 µM (in vitro [3]; liver microsomes) was 0.55 h and the half-life at 1 µM (in vitro [4]; liver microsomes) was 0.102 h.

`N#Cc1ccccc1Cn1c(N2CCC[C@@H](N)C2)nc2c(Cl)cc(Cl)cc2c1=O` showed a half-life at 1 µM (in vitro [3]; microsomes) of 1.07 h and a half-life at 1 µM (in vitro [4]; microsomes) of 0.283 h.

`N#Cc1ccccc1Cn1c(N2CCCC(N)C2)nc2c(Cl)cccc2c1=O` (configuration not stated) showed a half-life at 1 µM (in vitro [3]; liver microsomes) of 1.33 h and a half-life at 1 µM (in vitro [4]; liver microsomes) of 0.0617 h.

Work on `COc1cc2nc(N3CCC[C@@H](N)C3)n(Cc3ccccc3C#N)c(=O)c2cc1OC` yielded a half-life at 1 µM (in vitro [3]; liver microsomes) of 2.43 h and a half-life at 1 µM (in vitro [4]; liver microsomes) of 1.78 h.

Compound `N#Cc1ccccc1Cn1c(N2CCC[C@@H](N)C2)nc2ccc(F)cc2c1=O` [listing 1 of 2 here] has a half-life at 1 µM (in vitro [3]; liver microsomes) greater than 3.33 h and a half-life at 1 µM (in vitro [4]; liver microsomes) of 0.517 h.

`N#Cc1ccccc1Cn1c(N2CCC[C@@H](N)C2)nc2ccc(F)cc2c1=O.O=C(O)C(F)(F)F` showed a half-life [5] of 2.6 h, a half-life [6] of 2.43 h and an AUC [7] of 7560 ng·h/mL. The clearance [8] was 20.6 mL/min/kg and the Vd [9] was 2.87 L/kg.

For `N#Cc1ccccc1Cn1c(N2CCC[C@@H](N)C2)nc2ccc(F)cc2c1=O` [listing 2 of 2 here], the Activity (Mus musculus) was “Active”.

With `COc1ccc2nc(N3CCC[C@@H](N)C3)n(Cc3ccccc3C#N)c(=O)c2c1` the half-life at 1 µM (in vitro [3]; liver microsomes) was 1.37 h and the half-life at 1 µM (in vitro [4]; liver microsomes) was 0.167 h.

`Cl.Cn1c(=O)cc(N2CCC[C@@H](N)C2)n(Cc2ccccc2C#N)c1=O` showed a half-life [10] of 2.93 h, a half-life [11] of 3.04 h and an AUC [12] of 1610 ng·h/mL. For the same compound, the clearance [13] was 23 mL/min/kg, the Vd [14] was 3.51 L/kg and the bioavailability [15] was 68%.

With `Cn1c(=O)cc(N2CCC[C@@H](N)C2)n(Cc2ccccc2C#N)c1=O.O=C(O)c1ccccc1` [ALOGLIPTIN BENZOATE] the half-life [16] was 5.74 h, the half-life [17] was 5.66 h and the AUC [18] was 16600 ng·h/mL. The clearance [19] was 8.81 mL/min/kg, the Vd [20] was 2.6 L/kg and the bioavailability [21] was 87%.

With `N#Cc1ccccc1Cn1c(N2CCC[C@@H](N)C2)nc2ccc(Cl)cc2c1=O` the half-life at 1 µM (in vitro [3]; liver microsomes) was greater than 3.33 h and the half-life at 1 µM (in vitro [4]; liver microsomes) was 0.667 h.

Work on `N#Cc1ccccc1Cn1c(N2CCC[C@@H](N)C2)nc2ccc(Br)cc2c1=O` yielded a half-life at 1 µM (in vitro [3]; liver microsomes) of 1.88 h and a half-life at 1 µM (in vitro [4]; liver microsomes) of 0.567 h.

With `COc1cc2c(=O)n(Cc3ccccc3C#N)c(N3CCC[C@@H](N)C3)nc2cc1F` the half-life at 1 µM (in vitro [3]; liver microsomes) was 2.27 h and the half-life at 1 µM (in vitro [4]; liver microsomes) was 0.583 h.

`N#Cc1ccccc1Cn1c(N2CCC[C@@H](N)C2)nc2ccccc2c1=O` showed a half-life at 1 µM (in vitro [3]; microsomes) greater than 3.33 h and a half-life at 1 µM (in vitro [4]; microsomes) of 0.0417 h.
